According to ChEMBL document CHEMBL1144212, “Design and synthesis of 3-pyrazolyl-thiophene, thieno[2,3-d]pyrimidines as new bioactive and pharmacological activities” (Bioorg Med Chem Lett, 2008):

Key:
[1] = test system: Rattus norvegicus; assay: Antiinflammatory activity against carrageenan-induced albino rat hind paw edema model assessed as edema rate at 15 mg/kg, po administered 1 hr before carrageenan challenge measured after 1 hr; type: functional
Outline: (§1)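 Albino rats of both sexes were fasted 18 h, five per group. Dosing was 15 mg/kg orally as an aqueous suspension (tween-80/water vehicle), 1 h before subplantar 0.1 mL 1% w/v carrageenin in the left hind paw. Paw volume was measured by mercury plethysmometer before injection, then hourly for 4 h. Edema rate = (Vt − Vo)/Vo.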

[2] = test system: Rattus norvegicus; assay: Antiinflammatory activity against carrageenan-induced albino rat hind paw edema model at 15 mg/kg, po administered 1 hr before carrageenan challenge measured after 2 hrs relative to indomethacin; type: functional
[3] = test system: Rattus norvegicus; assay: Antiinflammatory activity against carrageenan-induced albino rat hind paw edema model at 15 mg/kg, po administered 1 hr before carrageenan challenge measured after 3 hrs relative to indomethacin; type: functional
[4] = test system: Rattus norvegicus; assay: Antiinflammatory activity against carrageenan-induced albino rat hind paw edema model assessed as edema rate at 15 mg/kg, po administered 1 hr before carrageenan challenge measured after 4 hrs; type: functional; outline: as §1
[5] = test system: Mus musculus; assay: Analgesic activity in Swiss albino mouse at 20 mg/kg, po assessed as reaction time after 60 mins by hot plate method; type: functional
Outline: (§2)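 Swiss albino mice of both sexes (25–30 g), kept at 22 °C on a 12 h light/dark cycle, in groups of five. Given 20 mg/kg orally as an aqueous suspension; aspirin reference at 20 mg/kg orally. Hot plate at 53 °C. Reaction time (placement to hind-paw licking or jumping) was taken before dosing and at 15, 30, 60 and 90 min; 60 s cut-off.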

[6] = test system: Mus musculus; assay: Analgesic activity in Swiss albino mouse at 20 mg/kg, po assessed as reaction time after 30 mins by hot plate method; type: functional; outline: as §2
[7] = test system: Rattus norvegicus; assay: Antiinflammatory activity against carrageenan-induced albino rat hind paw edema model assessed as edema rate at 15 mg/kg, po administered 1 hr before carrageenan challenge measured after 3 hrs; type: functional; outline: as §1
[8] = test system: Rattus norvegicus; assay: Antiinflammatory activity against carrageenan-induced albino rat hind paw edema model assessed as edema rate at 15 mg/kg, po administered 1 hr before carrageenan challenge measured after 2 hrs; type: functional; outline: as §1
[9] = test system: Rattus norvegicus; assay: Antiinflammatory activity against carrageenan-induced albino rat hind paw edema model at 15 mg/kg, po administered 1 hr before carrageenan challenge measured after 4 hrs relative to indomethacin; type: functional
[10] = test system: Rattus norvegicus; assay: Gastrointestinal toxicity in carrageenan-induced albino rat hind paw edema model assessed as induction of ulcerogenicity at 15 mg/kg, po; type: organism-based; set-up: dose 15 mg/kg, route oral; settings: in vivo
[11] = test system: Mus musculus; assay: Analgesic activity in Swiss albino mouse at 20 mg/kg, po assessed as reaction time after 90 mins by hot plate method; type: functional; outline: as §2
[12] = test system: Rattus norvegicus; assay: Antiinflammatory activity against carrageenan-induced albino rat hind paw edema model at 15 mg/kg, po administered 1 hr before carrageenan challenge measured after 1 hr relative to indomethacin; type: functional
[13] = test system: Shigella dysenteriae; assay: Antibacterial activity against Shigella dysenteriae AE 14396 after 48 hrs by disc diffusion method; type: functional; settings: read-out: MIC
[14] = test system: Salmonella typhi; assay: Antibacterial activity against Salmonella typhi AE 14612 after 48 hrs by disc diffusion method; type: functional, Salmonella enterica subsp. enterica serovar Typhi; settings: Salmonella enterica, read-out: MIC
[15] = test system: Bacillus cereus; assay: Antibacterial activity against Bacillus cereus BTCC19 after 48 hrs by disc diffusion method; type: functional
Outline: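 Disc diffusion on nutrient agar. Compounds were dissolved in DMF at 1 mg/mL, applied per disc. Inhibition zones (mm) were read after 48 h at 28 °C. DMF alone was the negative control; ampicillin was the reference.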

[16] = test system: Fusarium equiseti; assay: Antifungal activity against Fusarium equiseti (Corda) Sacc after 48 hrs by poisoned-food technique; type: functional; set-up: concentration or dose not given beside the values
[17] = test system: Rattus norvegicus; assay: Antiinflammatory activity against carrageenan-induced albino rat hind paw edema model assessed as edema rate at 10 mg/kg, po administered 1 hr before carrageenan challenge measured after 1 hr; type: functional
Outline: (§3)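 Indomethacin reference group: 10 mg/kg orally as an aqueous suspension, 1 h before carrageenin. Albino rats of both sexes were fasted 18 h, five per group. Edema was induced by subplantar 0.1 mL 1% w/v carrageenin in the left hind paw. Paw volume was read by mercury plethysmometer before injection and hourly for 4 h. Edema rate = (Vt − Vo)/Vo.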

[18] = test system: Rattus norvegicus; assay: Antiinflammatory activity against carrageenan-induced albino rat hind paw edema model assessed as edema rate at 10 mg/kg, po administered 1 hr before carrageenan challenge measured after 2 hrs; type: functional; outline: as §3
[19] = test system: Rattus norvegicus; assay: Antiinflammatory activity against carrageenan-induced albino rat hind paw edema model assessed as edema rate at 10 mg/kg, po administered 1 hr before carrageenan challenge measured after 4 hrs; type: functional; outline: as §3
[20] = test system: Rattus norvegicus; assay: Antiinflammatory activity against carrageenan-induced albino rat hind paw edema model assessed as edema rate at 10 mg/kg, po administered 1 hr before carrageenan challenge measured after 3 hrs; type: functional; outline: as §3

`CCOC(=O)c1sc(N)c(C(=O)n2nc(C)cc2C)c1C` was tested, and the Activity [1] was 2.58%, the Activity [2] was 19.8% and the Activity [3] was 25.38%. The Activity [4] was -0.25%, the Activity [5] was 7.62 s and the Activity [6] was 7.72 s. It also gave an Activity [7] of 8.46%, an Activity [8] of 7.88% and an Activity [9] of 0.61%. For the same compound, the Activity [10] was “Non-toxic”, the Activity [11] was 9.78 s and the Activity [12] was -7.27%.
In the case of `CCOC(=O)c1sc2nc(C)n(N)c(=O)c2c1C`, the zone of inhibition [13] is reported as 7 µg/mL, the zone of inhibition [14] is reported as 15 µg/mL and the Activity [1] is reported as -29.82%. The Activity [2] was 45.06%, the Activity [3] was 43.95% and the Activity [4] was -15.24%. For the same compound, the Activity [5] was 5.04 s, the Activity [6] was 6.46 s and the Activity [7] was -14.65%. For the same compound, the Activity [8] was -17.93%, the zone of inhibition [15] was 15 mm and the Activity [9] was 37.06%. For the same compound, the Activity [11] was 6.7 s, the Activity [12] was 84.05% and the inhibition [16] was 37.5%.
`CCOC(=O)c1sc(NC(C)=O)c(C(=O)OCC)c1C` gave a zone of inhibition [13] of 14 µg/mL, a zone of inhibition [14] of 11 µg/mL and an Activity [1] of -15.03%. It also gave an Activity [2] of 30.44%, an Activity [3] of 0.12% and an Activity [4] of -5.2%. For the same compound, the Activity [5] was 5.96 s, the Activity [6] was 7.34 s and the Activity [7] was -4%. The Activity [8] was -12.11%, the zone of inhibition [15] was 11 mm and the Activity [9] was 12.65%. It also gave an Activity [11] of 6.08 s, an Activity [12] of 42.36% and an inhibition [16] of 36.3%.
`CCOC(=O)c1sc(N)c(C(=O)NN)c1C` gave a zone of inhibition [13] of 6 µg/mL, an Activity [1] of -13.43% and an Activity [2] of 22.22%. The Activity [3] was 29.4%, the Activity [4] was -13.32% and the Activity [5] was 6.2 s. The Activity [6] was 6.12 s, the Activity [7] was -9.8% and the Activity [8] was -8.84%. For the same compound, the zone of inhibition [15] was 10 mm, the Activity [9] was 32.39% and the Activity [10] was “Non-toxic”. For the same compound, the Activity [11] was 7.86 s, the Activity [12] was 37.85% and the inhibition [16] was 29.3%.
In the case of `CCOC(=O)c1sc(N)c(C(=O)N/N=C/c2ccc(OC)cc2)c1C`, the zone of inhibition [14] is reported as 12 µg/mL, the Activity [1] is reported as -14.4% and the Activity [2] is reported as 3.82%. It also gave an Activity [3] of 11.73%, an Activity [4] of -13.29% and an Activity [5] of 7.72 s. For the same compound, the Activity [6] was 6.42 s, the Activity [7] was -3.91% and the Activity [8] was -1.52%. For the same compound, the zone of inhibition [15] was 10 mm, the Activity [9] was 32.32% and the Activity [11] was 9.06 s. It also gave an Activity [12] of 40.59% and an inhibition [16] of 28%.
`CCOC(=O)c1sc(N)c(C(=O)NNC(N)=S)c1C` showed a zone of inhibition [13] of 13 µg/mL, a zone of inhibition [14] of 28 µg/mL and an Activity [1] of 36.56%. For the same compound, the Activity [2] was 93.52%, the Activity [3] was 88.21% and the Activity [4] was -34.62%. The Activity [5] was 5.74 s, the Activity [6] was 5.44 s and the Activity [7] was -29.4%. The Activity [8] was -37.21%, the zone of inhibition [15] was 20 mm and the Activity [9] was 84.19%. For the same compound, the Activity [11] was 6.14 s, the Activity [12] was 103.04% and the inhibition [16] was 28%.
With `CCOC(=O)c1sc(N)c(C(=O)NNC=O)c1C` the zone of inhibition [13] was 30 µg/mL, the zone of inhibition [14] was 34 µg/mL and the Activity [1] was -51.18%. The Activity [2] was 96%, the Activity [3] was 88.75% and the Activity [4] was -31.32%. It also gave an Activity [5] of 6.9 s, an Activity [6] of 6.08 s and an Activity [7] of -29.58%. For the same compound, the Activity [8] was -38.2%, the zone of inhibition [15] was 33 mm and the Activity [9] was 76.17%. For the same compound, the Activity [11] was 4.84 s, the Activity [12] was 144.25% and the inhibition [16] was 65.6%.
In the case of `CCOC(=O)c1sc(N)c(C(=O)NNc2nc(C)cs2)c1C`, the zone of inhibition [13] is reported as 28 µg/mL, the zone of inhibition [14] is reported as 29 µg/mL and the Activity [1] is reported as -45.14%. It also gave an Activity [2] of 93.42%, an Activity [3] of 75.99% and an Activity [4] of -26.53%. The Activity [5] was 6.46 s, the Activity [6] was 6.68 s and the Activity [7] was -25.33%. For the same compound, the Activity [8] was -37.17%, the zone of inhibition [15] was 31 mm and the Activity [9] was 64.52%. For the same compound, the Activity [11] was 4.7 s, the Activity [12] was 127.23% and the inhibition [16] was 43.8%.
Compound `CCOC(=O)c1sc(N)c(C(=O)N2NC(=O)CC2=O)c1C` has a zone of inhibition [13] of 12 µg/mL, a zone of inhibition [14] of 15 µg/mL and an Activity [1] of -26.54%. The Activity [2] was 78.01%, the Activity [3] was 65.5% and the Activity [4] was -26.84%. The Activity [5] was 12.42 s, the Activity [6] was 10.22 s and the Activity [7] was -20.9%. It also gave an Activity [8] of -31.04%, a zone of inhibition [15] of 9 mm and an Activity [9] of 65.27%. The Activity [10] was “Non-toxic”, the Activity [11] was 10.68 s and the Activity [12] was 74.8%. It also gave an inhibition [16] of 40%.
In the case of `CCOC(=O)c1sc2[nH]c(=S)n(N)c(=O)c2c1C`, the zone of inhibition [13] is reported as 18 µg/mL, the zone of inhibition [14] is reported as 17 µg/mL and the Activity [1] is reported as -30.19%. The Activity [2] was 36.54%, the Activity [3] was 31.74% and the Activity [4] was -24.67%. For the same compound, the Activity [5] was 7.24 s, the Activity [6] was 6.6 s and the Activity [7] was -10.58%. The Activity [8] was -14.54%, the zone of inhibition [15] was 19 mm and the Activity [9] was 59.99%. The Activity [11] was 7.16 s, the Activity [12] was 85.09% and the inhibition [16] was 47.6%.
For `CC1(C)S[C@@H]2[C@H](NC(=O)[C@H](N)c3ccccc3)C(=O)N2[C@H]1C(=O)O` [AMPICILLIN], the zone of inhibition [13] was 30 µg/mL, the zone of inhibition [14] was 24 µg/mL and the zone of inhibition [15] was 21 mm.
`CC(=O)Oc1ccccc1C(=O)O` [ASPIRIN] was tested, and the Activity [5] was 6.56 s, the Activity [6] was 6.66 s and the Activity [11] was 7.78 s.
For `COc1ccc2c(c1)c(CC(=O)O)c(C)n2C(=O)c1ccc(Cl)cc1` [INDOMETHACIN], the Activity [17] was -35.48%, the Activity [18] was -39.79% and the Activity [19] was -41.12%. For the same compound, the Activity [20] was -33.33%.
